Data from EPA's CvTdb concentration-time database.

Columns and labels:
[1] = tested on: Rat; test: concentration in plasma after dosing; conditions: 6 h; dosed: 2-Hydroxy-4-methoxybenzophenone; 500 mg/kg; oral; Male; F344
[2] = tested on: Mouse; test: concentration in plasma after dosing; conditions: 10 min; dosed: 2-Hydroxy-4-methoxybenzophenone; 250 mg/kg; oral; Female; B6C3F1
[3] = tested on: Rat; test: concentration in plasma after dosing; conditions: 2 min; dosed: Nitrite; 40 mg/kg; oral; Female; F344
[4] = tested on: Rat; test: concentration in plasma after dosing; conditions: 0.5 h; dosed: Nitrite; 40 mg/kg; oral; Female; F344
[5] = tested on: Rat; test: concentration in plasma after dosing; conditions: dosed: 678-39-7, 40 mg/kg, iv, Male, F344
[6] = tested on: Rat; test: concentration in liver after dosing; conditions: 1 h; dosed: Fluorotelomer alcohol 8+2; 80 mg/kg; oral; Female; Harlan Sprague Dawley
[7] = tested on: Rat; test: concentration in brain after dosing; conditions: 12 h; dosed: Perfluorooctanoic acid; 80 mg/kg; oral; Female; Harlan Sprague Dawley
[8] = tested on: Rat; test: concentration in kidney after dosing; conditions: 6 h; dosed: Fluorotelomer alcohol 8+2; 80 mg/kg; oral; Female; Harlan Sprague Dawley
[9] = tested on: Rat; test: concentration in plasma after dosing; conditions: dosed: 678-39-7, 40 mg/kg, iv, Male, F344; remark: listed apart in the source
[10] = tested on: Rat; test: concentration in plasma after dosing; conditions: dosed: 678-39-7, 12 mg/kg, iv, Male, F344
[11] = tested on: Rat; test: concentration in plasma after dosing; conditions: 3 h; dosed: Fluorotelomer alcohol 8+2; 12 mg/kg; oral; Male; Harlan Sprague Dawley
[12] = tested on: Rat; test: concentration in liver after dosing; conditions: 1 h; dosed: Fluorotelomer alcohol 8+2; 24 mg/kg; oral; Male; Harlan Sprague Dawley
[13] = tested on: Rat; test: concentration in kidney after dosing; conditions: 0.5 h; dosed: Fluorotelomer alcohol 8+2; 80 mg/kg; oral; Female; Harlan Sprague Dawley
[14] = tested on: Rat; test: concentration in kidney after dosing; conditions: 528 h; dosed: Perfluorooctanoic acid; 12 mg/kg; oral; Male; Harlan Sprague Dawley
[15] = tested on: Rat; test: concentration in liver after dosing; conditions: 6 h; dosed: Perfluorooctanoic acid; 12 mg/kg; oral; Male; Harlan Sprague Dawley
[16] = tested on: Rat; test: concentration in kidney after dosing; conditions: 12 h; dosed: Fluorotelomer alcohol 8+2; 24 mg/kg; oral; Male; Harlan Sprague Dawley
[17] = tested on: Rat; test: concentration in liver after dosing; conditions: 1 h; dosed: Fluorotelomer alcohol 8+2; 24 mg/kg; oral; Male; Harlan Sprague Dawley; remark: listed apart in the source
[18] = tested on: Rat; test: concentration in liver after dosing; conditions: 12 h; dosed: Fluorotelomer alcohol 8+2; 80 mg/kg; oral; Female; Harlan Sprague Dawley
[19] = tested on: Rat; test: concentration in liver after dosing; conditions: 0.5 h; dosed: Potassium Perfluorobutane Sulfonate; 20 mg/kg; oral; Male; Harlan Sprague Dawley
[20] = tested on: Rat; test: concentration in plasma after dosing; conditions: dosed: Potassium Perfluorobutane Sulfonate, 4 mg/kg, iv, Male, F344
[21] = tested on: Rat; test: concentration in kidney after dosing; conditions: 0.5 h; dosed: Potassium Perfluorobutane Sulfonate; 20 mg/kg; oral; Male; Harlan Sprague Dawley
[22] = tested on: Rat; test: concentration in plasma after dosing; conditions: dosed: Potassium Perfluorobutane Sulfonate, 4 mg/kg, oral, Male, Harlan Sprague Dawley
[23] = tested on: Rat; test: concentration in plasma after dosing; conditions: 1.5 h; dosed: Potassium Perfluorobutane Sulfonate; 4 mg/kg; iv; Male; F344
[24] = tested on: Rat; test: concentration in plasma after dosing; conditions: dosed: Potassium Perfluorobutane Sulfonate, 4 mg/kg, iv, Male, F344; remark: listed apart in the source
[25] = tested on: human; test: amount in urine after dosing (umol)
Outline: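 Concentration-versus-time or amount-versus-time points were compiled from published in vivo toxicokinetic studies and from two structured collections. The studies were found by PubMed searching, classifier screening and manual review. Points were mostly digitised from plot screenshots with WebPlotDigitizer, otherwise copied from tables, and kept in the reported units. Dose, route, subject details and medium were curated by hand from each paper, and sampling and analytical methods follow each source and were often unreported.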

COc1ccc(C(=O)c2ccccc2)c(O)c1 [2-Hydroxy-4-methoxybenzophenone]
Conditions	concentration in plasma [µg/mL]
[1]	0.189
[2]	0.117

O=N[O-] [Nitrite]
Conditions	concentration in plasma [µg/mL]
[3]	7.3
[4]	11.6

O=C(O)C(F)(F)C(F)(F)C(F)(F)C(F)(F)C(F)(F)C(F)(F)C(F)(F)F [Perfluorooctanoic acid]
Conditions	concentration in plasma
[5], 5 min	350 µg/mL
[5], 6 h	66.1 µg/mL
[9], 0.25 h	276 µg/mL
[9], 6 h	77.7 µg/mL
[9], 48 h	0.0319 µg/mL
[10], 3 h	485 ng/mL
[10], 5 min	58.3 ng/mL

Conditions	concentration in brain [ng/g]	concentration in kidney [ng/g]	concentration in liver [ng/g]	concentration in plasma [ng/mL]
[6]	–	–	727	–
[7]	1280	–	–	–
[8]	–	1730	–	–
[11]	–	–	–	392
[12]	–	–	676	–
[13]	–	284	–	–
[14]	–	6860	–	–
[15]	–	–	63400	–
[16]	–	581	–	–
[17]	–	–	535	–
[18]	–	–	498	–

O=S(=O)([O-])C(F)(F)C(F)(F)C(F)(F)C(F)(F)F.[K+] [Potassium Perfluorobutane Sulfonate]
Conditions	concentration in kidney [ng/g]	concentration in liver [ng/g]	concentration in plasma [ng/mL]
[19]	–	62000	–
[21]	9690	–	–
[23]	–	–	17300

Conditions	concentration in plasma [ng/mL]
[20], 3 h	476
[20], 5 min	29200
[22], 0.5 h	7030
[22], 9 h	5080
[24], 0.25 h	27200
[24], 6 h	4170

CC(C)(C)O [tert-butyl alcohol]
amount in urine, [25], inhalation, duration: 4 hr
Conditions	dosed: ethyl tert-butyl ether	dosed: methyl tert-butyl ether
0 h, 4.5 ppm	–	0.221
0 h, 40.6 ppm	2.39	–
0.1079 h, 38.7 ppm	–	6.16
2 s, 4.5 ppm	0.655	–
5.895 h, 40.6 ppm	5.98	–
5.968 h, 4.5 ppm	1.15	–
6.052 h, 4.5 ppm	–	0.993
6.07 h, 38.7 ppm	–	7.53
11.89 h, 40.6 ppm	5.18	–
11.9 h, 4.5 ppm	–	0.993
11.92 h, 38.7 ppm	–	6.16
12.14 h, 4.5 ppm	0.764	–
17.89 h, 40.6 ppm	3.59	–
18.05 h, 4.5 ppm	0.545	0.221
18.09 h, 38.7 ppm	–	4.11
23.89 h, 40.6 ppm	1.59	–
23.9 h, 4.5 ppm	–	0.221
23.95 h, 38.7 ppm	–	2.74
24.02 h, 4.5 ppm	0.545	–
29.89 h, 40.6 ppm	1.39	–
30.05 h, 4.5 ppm	–	0.221
30.12 h, 38.7 ppm	–	4.11
30.19 h, 4.5 ppm	0.273	–
35.9 h, 4.5 ppm	–	0.11
35.97 h, 38.7 ppm	–	2.74
36.11 h, 40.6 ppm	0.598	–
42.11 h, 40.6 ppm	0.598	–
42.14 h, 38.7 ppm	–	0.685
48.11 h, 40.6 ppm	0.797	–
48.29 h, 4.5 ppm	0.0545	–
54.17 h, 38.7 ppm	–	0.685
71.95 h, 38.7 ppm	–	0.685
72.05 h, 40.6 ppm	0.199	–

[25], dosed: methyl tert-butyl ether, oral
Conditions	amount in urine
0 h, 5 mg	0.0137
5.859 h, 15 mg	0.646
6.163 h, 5 mg	0.274
12.01 h, 5 mg	0.233
12.04 h, 15 mg	0.568
17.9 h, 15 mg	0.329
18.18 h, 5 mg	0.123
24.08 h, 15 mg	0.292
24.24 h, 5 mg	0.0548
29.94 h, 15 mg	0.214
30.19 h, 5 mg	0.0685
36.12 h, 15 mg	0.136
36.25 h, 5 mg	0.0548
41.98 h, 15 mg	0.138
42.1 h, 5 mg	0.0137
48.05 h, 15 mg	0.101
54.02 h, 15 mg	0.143
